One block for each compound: values may come before it.
Legend:
[1] = biological target: T1, Adenosine receptor A2a (Homo sapiens, UniProt P29274); test: Displacement of [3H]-ZM241385 from human adenosine A2A receptor expressed in high five cells after 30 mins by scintillation counting
[2] = organism: Homo sapiens; test: Selectivity ratio of Ki for human adenosine A1 receptor to Ki for human adenosine A2A receptor
[3] = biological target: T2, Adenosine receptor A1 (Homo sapiens, UniProt P30542); test: Displacement of [3H]-DPCPX from human adenosine A1 receptor expressed in CHO cells after 30 mins by scintillation counting; format: cell-based
T2 sequence (P30542 whole entry): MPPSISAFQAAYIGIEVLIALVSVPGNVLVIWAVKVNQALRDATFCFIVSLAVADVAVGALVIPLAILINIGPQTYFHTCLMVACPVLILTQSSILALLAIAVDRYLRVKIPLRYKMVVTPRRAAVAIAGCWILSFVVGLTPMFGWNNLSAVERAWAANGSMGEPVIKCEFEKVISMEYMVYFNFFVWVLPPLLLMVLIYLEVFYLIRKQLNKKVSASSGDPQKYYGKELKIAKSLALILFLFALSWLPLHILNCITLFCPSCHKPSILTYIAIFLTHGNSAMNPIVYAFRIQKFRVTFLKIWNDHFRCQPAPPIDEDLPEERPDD
Method in brief: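 CHO-hA1 membranes at 10.8 μg protein/well, pretreated with adenosine deaminase (2 U/mL, 30 min, 37 C), were incubated with 1 nM [3H]-DPCPX in 50 mM Tris/HCl pH 7.4 for 30 min at 25 C across 10 compound concentrations. Filtration on PEI-soaked GF/B, scintillation counting. Nonspecific binding by CGS15943. Ki by Cheng-Prusoff. Means of ≥2 determinations.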

[4] = system: Caco-2; test: Efflux ratio of permeability from basolateral to apical over apical to basolateral side in human Caco2 cells after 21 to 28 days by LC-MS/MS analysis
[5] = biological target: Cytochrome P450 2C19 (Homo sapiens, UniProt P33261); test: Inhibition of recombinant CYP2C19 after 45 mins; format: ADME
Method in brief: (§1)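 Recombinant CYP supersomes incubated in phosphate buffer with eight compound concentrations (40-0.02 μM) and fluorogenic substrates. CYP1A2: 7-ethoxy-3-cyanocoumarin 10 μM, 28 min. CYP2C19: same substrate 50 μM, 45 min. CYP2D6: AMMC 3 μM, 45 min. CYP3A4: resorufin benzyl ether 100 μM, 30 min. Fluorescent metabolite read; IC50 relative to uninhibited controls.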

[6] = biological target: T3, Adenosine receptor A1 (Homo sapiens) (UniProt P30542); test: Displacement of [3H]-DPCPX from human adenosine A1 receptor expressed in CHO cells at 10 uM after 30 mins by scintillation counting; format: cell-based
T3 sequence (whole entry): T2 sequence (P30542 whole entry)

[7] = biological target: Cytochrome P450 2D6 (Homo sapiens, UniProt P10635); test: Inhibition of recombinant CYP2D6 after 45 mins; format: ADME; method in brief: as §1
[8] = system: Liver microsomes; test: Intrinsic clearance in rat liver microsomes at 1 uM after 60 mins by LC-MS/MS analysis; format: ADME, Microsome; settings: 1 h
Method in brief: (§2)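 Compound at 1 μM with human or rat liver microsomes (0.5 mg protein/mL) plus NADPH at 37 C. Samples at 0, 5, 15, 30 and 60 min, quenched with acetonitrile, analysed by LC-MS/MS.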

[9] = biological target: Cytochrome P450 2C9 (Homo sapiens, UniProt P11712); test: Inhibition of recombinant CYP2C9 after 45 mins; format: ADME
[10] = system: Liver microsomes; test: Intrinsic clearance in human liver microsomes at 1 uM after 60 mins by LC-MS/MS analysis; format: ADME, Microsome; settings: 1 h; method in brief: as §2
[11] = biological target: T4, Cytochrome P450 1A2 (Homo sapiens, UniProt P05177); test: Inhibition of recombinant CYP1A2 after 28 mins; format: ADME; method in brief: as §1
T4 sequence (P05177 whole entry): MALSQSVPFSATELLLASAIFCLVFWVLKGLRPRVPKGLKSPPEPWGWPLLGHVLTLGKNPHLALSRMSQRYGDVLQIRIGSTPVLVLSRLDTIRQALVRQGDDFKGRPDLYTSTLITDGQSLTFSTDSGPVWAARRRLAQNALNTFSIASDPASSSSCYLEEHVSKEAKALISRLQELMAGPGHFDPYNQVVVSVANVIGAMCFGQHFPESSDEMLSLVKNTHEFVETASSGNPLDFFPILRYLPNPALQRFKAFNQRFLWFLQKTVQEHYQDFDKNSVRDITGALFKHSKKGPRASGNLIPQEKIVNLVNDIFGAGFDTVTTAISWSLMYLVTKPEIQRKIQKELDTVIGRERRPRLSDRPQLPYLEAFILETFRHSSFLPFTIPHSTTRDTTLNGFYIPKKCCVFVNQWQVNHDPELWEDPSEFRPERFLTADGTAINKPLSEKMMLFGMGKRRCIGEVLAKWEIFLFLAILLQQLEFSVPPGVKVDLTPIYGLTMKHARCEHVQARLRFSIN

[12] = biological target: Cytochrome P450 3A4 (Homo sapiens, UniProt P08684); test: Inhibition of recombinant CYP3A4 after 30 mins; format: ADME
Method in brief: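 Recombinant CYP supersomes incubated in phosphate buffer with eight compound concentrations (40-0.02 μM) and fluorogenic substrates. CYP3A4: resorufin benzyl ether 100 μM, 30 min. Fluorescent metabolite read; IC50 relative to uninhibited controls.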

[13] = biological target: T1, Adenosine receptor A2a; test: Displacement of [3H]-ZM241385 from human adenosine A2A receptor expressed in high five cells at 10 uM after 30 mins by scintillation counting
Method in brief: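 hA2A membranes from baculovirus-infected High Five cells (harvested 72 h), pretreated with adenosine deaminase 2 U/mL for 30 min at 37 C. Membranes at 10.6 μg protein/well were incubated with 1 nM [3H]-ZM241385 in 50 mM Tris/HCl pH 7.4 for 30 min at 25 C. GF/B filtration, scintillation counting. Nonspecific binding by CGS15943. Percent displacement at 10 μM.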

[14] = biological target: T3, Adenosine receptor A1 (Homo sapiens); test: Displacement of [3H]-DPCPX from human adenosine A1 receptor expressed in CHO cells at 2000 nM after 30 mins by scintillation counting
[15] = system: Mus musculus; test: Reversal of haloperidol-induced hypolocomotion in po dosed NMRI mouse administered 30 mins before haloperidol challenge measured for 20 mins; format: functional
Method in brief: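 Male NMRI mice (n = 8/group) were given compound po in 25% cremophor/saline, then haloperidol 0.63 mg/kg sc 30 min later. After 15 min they went into photocell activity boxes, and locomotion was recorded for 20 min. ED50 by sigmoidal fit with top 100 and bottom 0.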

T1 sequence (P29274 whole entry): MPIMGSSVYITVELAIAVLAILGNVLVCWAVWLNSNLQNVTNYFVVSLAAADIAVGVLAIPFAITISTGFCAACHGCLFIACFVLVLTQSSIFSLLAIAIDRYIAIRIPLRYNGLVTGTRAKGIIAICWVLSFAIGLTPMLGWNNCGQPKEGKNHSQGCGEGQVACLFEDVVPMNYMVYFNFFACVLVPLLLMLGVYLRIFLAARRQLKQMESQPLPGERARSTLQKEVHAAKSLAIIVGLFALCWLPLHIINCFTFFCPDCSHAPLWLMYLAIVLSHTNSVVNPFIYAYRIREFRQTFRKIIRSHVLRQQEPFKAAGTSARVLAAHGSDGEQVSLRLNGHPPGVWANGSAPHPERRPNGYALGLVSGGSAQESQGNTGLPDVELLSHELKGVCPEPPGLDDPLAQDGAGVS
Sequence of Cytochrome P450 2C19 (P33261 whole entry): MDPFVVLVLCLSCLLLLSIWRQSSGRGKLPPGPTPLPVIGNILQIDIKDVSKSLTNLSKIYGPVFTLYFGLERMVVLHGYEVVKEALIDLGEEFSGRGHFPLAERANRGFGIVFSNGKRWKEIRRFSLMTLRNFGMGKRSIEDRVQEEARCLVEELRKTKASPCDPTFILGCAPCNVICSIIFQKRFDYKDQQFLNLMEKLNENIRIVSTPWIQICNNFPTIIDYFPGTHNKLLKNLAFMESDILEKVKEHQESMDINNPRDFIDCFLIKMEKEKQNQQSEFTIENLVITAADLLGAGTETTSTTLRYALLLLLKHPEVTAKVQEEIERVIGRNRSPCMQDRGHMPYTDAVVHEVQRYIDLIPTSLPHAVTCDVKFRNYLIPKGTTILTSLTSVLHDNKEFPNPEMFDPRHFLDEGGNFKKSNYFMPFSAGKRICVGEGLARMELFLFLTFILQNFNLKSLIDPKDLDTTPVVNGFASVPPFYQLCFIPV
Sequence of Cytochrome P450 2D6 (P10635 whole entry): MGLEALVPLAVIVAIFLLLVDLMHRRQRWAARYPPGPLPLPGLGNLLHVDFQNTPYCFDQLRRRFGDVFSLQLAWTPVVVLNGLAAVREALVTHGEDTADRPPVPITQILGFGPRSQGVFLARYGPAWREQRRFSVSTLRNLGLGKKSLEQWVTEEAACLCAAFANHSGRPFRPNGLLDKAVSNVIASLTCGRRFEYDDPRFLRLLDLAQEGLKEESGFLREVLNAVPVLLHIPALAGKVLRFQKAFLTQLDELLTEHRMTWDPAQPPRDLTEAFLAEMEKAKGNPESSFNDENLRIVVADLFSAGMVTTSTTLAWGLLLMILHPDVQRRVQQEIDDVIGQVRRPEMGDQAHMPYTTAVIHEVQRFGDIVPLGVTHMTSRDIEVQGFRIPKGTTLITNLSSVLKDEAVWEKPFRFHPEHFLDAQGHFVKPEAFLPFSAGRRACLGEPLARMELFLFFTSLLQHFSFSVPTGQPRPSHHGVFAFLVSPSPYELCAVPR
Sequence of Cytochrome P450 3A4 (P08684 whole entry): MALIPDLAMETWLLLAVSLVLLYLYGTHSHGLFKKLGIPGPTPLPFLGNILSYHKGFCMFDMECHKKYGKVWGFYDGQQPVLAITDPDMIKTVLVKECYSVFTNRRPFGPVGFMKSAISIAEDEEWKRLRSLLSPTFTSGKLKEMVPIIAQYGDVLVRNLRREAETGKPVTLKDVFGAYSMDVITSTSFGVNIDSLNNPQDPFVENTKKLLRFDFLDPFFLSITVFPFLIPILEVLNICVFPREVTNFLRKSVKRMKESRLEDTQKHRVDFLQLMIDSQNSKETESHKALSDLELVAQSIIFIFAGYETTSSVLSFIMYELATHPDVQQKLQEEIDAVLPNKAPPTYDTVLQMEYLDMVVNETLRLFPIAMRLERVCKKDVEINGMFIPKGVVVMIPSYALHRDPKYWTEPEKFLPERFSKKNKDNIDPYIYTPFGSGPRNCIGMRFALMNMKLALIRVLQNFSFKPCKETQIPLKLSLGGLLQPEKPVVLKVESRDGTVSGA
Sequence of Cytochrome P450 2C9 (P11712 whole entry): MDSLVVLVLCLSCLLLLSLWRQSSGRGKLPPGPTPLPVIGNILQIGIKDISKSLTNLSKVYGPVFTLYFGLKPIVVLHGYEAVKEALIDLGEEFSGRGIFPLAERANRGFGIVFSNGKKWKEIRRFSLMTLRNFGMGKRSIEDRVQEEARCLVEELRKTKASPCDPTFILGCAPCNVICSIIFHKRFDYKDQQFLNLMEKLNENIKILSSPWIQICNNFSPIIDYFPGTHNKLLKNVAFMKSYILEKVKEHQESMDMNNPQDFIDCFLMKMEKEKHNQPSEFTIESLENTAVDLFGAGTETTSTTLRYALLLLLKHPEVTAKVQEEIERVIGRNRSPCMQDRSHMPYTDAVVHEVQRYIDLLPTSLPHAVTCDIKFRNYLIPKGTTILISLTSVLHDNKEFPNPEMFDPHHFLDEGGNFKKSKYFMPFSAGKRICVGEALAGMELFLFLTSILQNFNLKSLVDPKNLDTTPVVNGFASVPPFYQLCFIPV

Ki [1]: 300 nM
Structure (SMILES): CC(C)C(=O)Nc1ccc(C(=O)Nc2nccs2)cc1

Ki [1]: 32 nM
Ratio Ki [2]: 18
Ki [3]: 580 nM
Structure (SMILES): Cc1cc(C(=O)Nc2nccs2)cc(Cl)c1NC(=O)CC(C)(C)C

Ki [1]: 350 nM
Ratio [4]: 0.7
IC50 [5]: 36000 nM
inhibition [6]: 54%
IC50 [7]: > 40000 nM
CL [8]: 18 mL/min
IC50 [9]: > 40000 nM
CL [10]: 0.8 L/min
IC50 [11]: > 40000 nM
IC50 [12]: > 40000 nM
Structure (SMILES): CCCC(=O)Nc1ccc(C(=O)Nc2nccs2)cc1

Ki [1]: 12 nM
Ratio Ki [2]: 18
Ki [3]: 220 nM
Structure (SMILES): COc1c(C(=O)Nc2nccs2)ccc(NC(=O)CC(C)(C)C)c1F

Ki [1]: 36 nM
Ratio [4]: 0.7
IC50 [5]: > 40000 nM
inhibition [6]: 39%
IC50 [7]: > 40000 nM
CL [8]: 11 mL/min
IC50 [9]: > 40000 nM
CL [10]: 0.7 L/min
IC50 [11]: > 40000 nM
IC50 [12]: > 40000 nM
Structure (SMILES): CC(C)(C)CC(=O)Nc1ccc(C(=O)Nc2nccs2)cc1

Ki [1]: 17 nM
Ratio Ki [2]: 20
Ki [3]: 340 nM
Structure (SMILES): COc1cc(C(=O)Nc2nccs2)ccc1NC(=O)CC(C)(C)C

inhibition [13]: 18%
Structure (SMILES): CC(C)(C)CC(=O)Nc1ccc(NC(=O)c2nccs2)cc1

Ki [1]: 200 nM
inhibition [6]: 36%
Structure (SMILES): Cc1cc(NC(=O)CC(C)(C)C)ccc1C(=O)Nc1nccs1

Ki [1]: 220 nM
Structure (SMILES): Cc1nc(NC(=O)c2ccc(NC(=O)CC(C)(C)C)cc2)sc1C

Ki [1]: 110 nM
Structure (SMILES): CC(C)(C)CNC(=O)c1ccc(C(=O)Nc2nccs2)cc1

Ki [1]: 22 nM
Ratio Ki [2]: 10
Ki [3]: 210 nM
Structure (SMILES): CC(C)(C)CC(=O)Nc1ccc(C(=O)Nc2nccs2)cc1Cl

inhibition [14]: 30%
Ratio [4]: 1.1
IC50 [5]: > 40000 nM
IC50 [7]: > 40000 nM
IC50 [11]: > 40000 nM
Structure (SMILES): COCCOc1ccc(N2CCN(CCn3ncc4c3nc(N)n3nc(-c5ccco5)nc43)CC2)cc1 [PRELADENANT]
ED50 [15]: 0.4 mg/kg

Ki [1]: 19 nM
Ratio Ki [2]: 24
Ki [3]: 460 nM
Structure (SMILES): Cc1cc(C(=O)Nc2nccs2)ccc1NC(=O)CC(C)(C)C

— ChEMBL document CHEMBL1671809, “Discovery of phosphoric acid mono-{2-[(E/Z)-4-(3,3-dimethyl-butyrylamino)-3,5-difluoro-benzoylimino]-thiazol-3-ylmethyl} ester (Lu AA47070): a phosphonooxymethylene prodrug of a potent and selective hA(2A) receptor antagonist” (J Med Chem, 2011)
